Measured values taken from ChEMBL document CHEMBL1158783, “Neoflavonoids and related constituents from Nepalese propolis and their nitric oxide production inhibitory activity” (J Nat Prod, 2005).

Legend:
J774.1 = test: Inhibition of LPS-induced NO production in mouse J774.1 cells after 24 hrs by Griess reagent assay; assay type: functional, cell-based; details: J774.1, 24 h
How it was run: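 J774.1 cells grown in RPMI 1640 with penicillin G, streptomycin and 10% FCS, seeded at 1 × 10⁵ cells/well and left to adhere for 2 h at 37 °C, 5% CO₂. Fresh medium with LPS (10 µg/mL) plus compound was then added for 24 h. Supernatant nitrite was read with Griess reagent (10 min, room temperature, A550), medium-blank corrected, and compared with an LPS-only control. IC50 taken from the mean of four determinations.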

[1] = Cytotoxicity against mouse J774.1 cells at > 50 uM by MTT assay; assay type: cell-based

SMILES | IC50 (J774.1) | Activity [1]
C=CC(c1ccccc1)[C@H]1C[C@@H](O)[C@@H](OC)CC1=O (stereo not given in full) | 9.6 µM | –
C=C[C@H](C1=CC(=O)C(OC)=CC1=O)c1ccccc1 | 10.2 µM | –
COc1ccc2c(c1)O[C@H]1c3ccc(O)c(O)c3OC[C@@H]21 | 5.4 µM | –
C=C[C@H](c1ccccc1)[C@@H]1C[C@@H](O)[C@@H](OC)CC1=O | 9.6 µM | –
C=CC(c1ccccc1)[C@H]1C[C@@H](O)C[C@@H](OC)C1=O (stereo not given in full) | 2.3 µM | –
C=CC(c1ccccc1)c1cc(O)c(OC)cc1O (stereo not given) [OBTUSAQUINOL] | 6.3 µM | –
C=CC(c1ccccc1)[C@@H]1C[C@H](O)C(OC)=CC1=O (stereo not given in full) | 48.5 µM | –
O=C(/C=C/c1ccc(O)c(O)c1)OCCc1ccccc1 [CAFFEIC ACID PHENETHYL ESTER] | 4.8 µM | –
C=C[C@@H](c1ccccc1)[C@@H]1C[C@@H](O)[C@@H](OC)C[C@@H]1O | 100 µM | –
C=C[C@@H](c1ccccc1)[C@@H]1C[C@@H](O)[C@@H](OC)CC1=O | 13.2 µM | –
COc1ccc2c(c1O)O[C@@H]1c3ccc(O)cc3OC[C@H]21 | 3.4 µM | –
COc1cc(O)c(C(=O)c2ccccc2)cc1O [CEAROIN] | 15.4 µM | –
COC1=CC(=O)CCC1(O)C/C=C/c1ccccc1 (stereo not given) | 19.2 µM | –
C=C[C@@H](c1ccccc1)c1ccc(O)cc1O | 5.5 µM | –
C=CC(c1ccccc1)[C@@H]1C[C@@H](O)C=CC1=O (stereo not given in full) | 0.5 µM | Active
C=CC(c1ccccc1)[C@H]1C[C@@H](O)C=CC1=O (stereo not given in full) | 0.5 µM | Active
O=C(/C=C/c1ccc(O)cc1)c1ccc(O)cc1O [ISOLIQUIRITIGENIN] | 29.3 µM | –
C=C[C@@H](c1ccccc1)c1ccc(O)c(O)c1 | 8.4 µM | –
